NR3A LBD binder: NR3A (human) ligand-binding domain modulation; Tm shift relative to glycine control, % at 25 µM; AID 1259313; NR3A LBD differential scanning fluorimetry, Tm shift; 0% = protein alone, 100% = glycine-bound protein; 2.5% of 340,000 active;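 active = melting temperature shift of at least 10% of the positive control shift, at one fixed dose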
MPTP block: inhibitors of mitochondrial permeability transition pore | 1.4% of 360,000 active | AID 602449 | isolated mouse mitochondria, Ca2+ swelling absorbance, 30 min | inhibition, % at 10 µM;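 active = inhibition of 50% or more, scaled per plate between neutral and stimulator controls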;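 note: 0% = DMSO wells given calcium and 100% = 1 mM EGTA wells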
ADAM17 inh: inhibitors of human ADAM17. recombinant ADAM17, EDANS/DABCYL FRET peptide cleavage. inhibition, % at 6.95 µM. 0.83% of 370,000 active. AID 720648;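 active = inhibition above the mean of compounds lying between control limits plus 3 SD, set per campaign, cut at about 8.5% in these data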;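 note: 0% = DMSO-only wells as the low control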
MT1-MMP act inh: inhibitors of human MT1-MMP activation; HT1080 RFP-PRO-GFP cells, GFP/RFP ratio fluorescence, overnight; percent of plate control window, DMSO zero; P50281; AID 651647; 0.061% of 360,000 active; GFP/RFP ratio change, % at 20 µM;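 active = GFP/RFP ratio change of at least 30% with cell ATP level not reduced by more than half and red fluorescence within 50% of control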
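Assay system: HT1080 cells carrying an RFP-PRO-GFP reporter | Dosing: Single dose of 20 µM compound, 1% DMSO final | Incubation: Cells overnight before dosing, compound overnight, 37 °C, 5% CO2 | Evaluation: GFP/RFP fluorescence ratio | Control set: DMSO and RFP-L50D-GFP cell wells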
ADAM10 inh: inhibits human ADAM10 | O14672 | recombinant ADAM10, EDANS/DABCYL FRET peptide cleavage, 3 h | inhibition, % at 7 µM | 0.62% of 370,000 active | AID 720582;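 active = inhibition above a per-campaign cutoff equal to the mean of compounds falling between control-based bounds plus 3 SD, cut at about 20% in these data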;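 note: 0% = DMSO wells while the 100% control is not disclosed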
Target sequence (O14672 214-748 limits assumed): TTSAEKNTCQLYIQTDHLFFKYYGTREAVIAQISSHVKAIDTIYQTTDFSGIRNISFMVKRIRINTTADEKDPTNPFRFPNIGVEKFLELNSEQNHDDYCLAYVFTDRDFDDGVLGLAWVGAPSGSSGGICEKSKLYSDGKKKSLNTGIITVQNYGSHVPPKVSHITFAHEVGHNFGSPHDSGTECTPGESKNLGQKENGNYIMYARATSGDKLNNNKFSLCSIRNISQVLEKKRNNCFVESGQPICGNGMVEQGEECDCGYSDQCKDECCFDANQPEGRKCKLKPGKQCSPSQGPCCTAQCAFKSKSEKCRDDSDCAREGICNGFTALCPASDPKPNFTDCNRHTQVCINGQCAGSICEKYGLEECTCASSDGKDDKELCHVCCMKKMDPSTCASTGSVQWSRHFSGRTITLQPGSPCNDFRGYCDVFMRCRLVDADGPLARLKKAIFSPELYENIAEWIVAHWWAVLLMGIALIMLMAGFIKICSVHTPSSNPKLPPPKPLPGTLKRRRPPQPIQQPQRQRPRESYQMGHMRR
SKN-1 inh: C. elegans SKN-1 inhibition | 0.49% of 360,000 active | C. elegans VP596 Pgst-4::GFP/RFP ratio, acrylamide-induced, 24 h | inhibition, % at 21.8 µM;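 active = interference check ratio from 0.5 to 1.5 plus GFP to RFP signal ratio inhibition reaching or exceeding a fixed threshold, cut at about 30% in these data, passing the limit was not always enough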
MPTP counter: Rhodamine 123 counter-screen of mitochondrial pore hits; 78% of 5,000 active; inhibition, % at 10 µM; shares compounds with MPTP block; isolated mitochondria, membrane potential, Rhodamine 123 fluorescence; in the data active = inhibition above about 22%;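 note: 0% = DMSO vehicle and 100% = positive control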
MPTP abs DR: MPTP inhibition, dose response swelling confirmation; isolated mitochondria swelling, absorbance; IC50, µM; 58% of 780 active; shares compounds with MPTP block; AID 651561; in the data active = IC50 below about 20 µM
MPTP cs DR: MPTP inhibitor counter-screen activity, dose response; shares compounds with MPTP block; isolated mitochondria counterscreen, fluorescence read-out; IC50, µM; 49% of 780 active; AID 651564; in the data active = IC50 below about 80 µM
* marks the source's active call; other numbers are inactive results; i = inactive; · = no result given. Hits are enriched below; roughly 4.7% of the tested compounds scored in any of these assays.

SMILES	NR3A LBD binder	MPTP block	ADAM17 inh	MT1-MMP act inh	ADAM10 inh	SKN-1 inh	MPTP counter	others
OC(COc1ccc2cc(Br)ccc2c1)CN1CCCC1 (configuration not stated)	2	88*	-2	·	1	29	-6	MPTP abs DR=9.4*;MPTP cs DR=>80
COC(=O)c1c(NC(=O)COC(=O)c2ccccc2O)sc2c1CCCCC2	4	2	-1	2	-2	2	·
CCCOC(=O)c1ccc(-n2nnnc2SCC(=O)N2CCCCC2)cc1	0	5	-2	0	-3	4	·
O=[N+]([O-])c1ccc(NN=Cc2cccc3ccccc23)cc1	34*	89*	-1	-23	-18	19	71*
NC(=O)c1cccc(Nc2nc(C(N)Cc3ccc(C(F)(F)F)cc3)cs2)n1 (configuration not stated)	·	-1	-3	-8	-20	15	·
COc1ccc(NC(=O)c2c(Nc3ccccc3)sc(C(=O)c3ccc(F)cc3)c2N)cc1	0	92*	1	-4	5	-4	83*
COc1ccc(Br)cc1S(=O)(=O)NNC(=O)c1c(C)nc2ccccn12	0	0	-1	1	5	6	·
Cc1cc(NNC(=O)c2cccc(C(F)(F)F)c2)nc2c1c(C)nn2C	1	86*	-3	6	-3	5	41*
CC(Cc1cccs1)NC(=S)Nc1ccc(F)cc1 (configuration not stated)	-2	50*	2	4	5	6	73*
COC(=O)N1CCN(CCc2ccccc2)CC1	0	0	2	3	-5	9	·
CCOc1ccc(NC(=O)Nc2ccc3nsnc3c2)cc1	26*	91*	-6	2	-6	-3	89*
CCCC(C(=O)Nc1ccncc1)c1ccccc1 (configuration not stated)	-2	-1	-1	4	9	-1	·
Cc1ccc(-n2c(C)c3c(C)nnc(C)c3c2C)cc1N	-1	2	-6	-3	-8	-2	·
COc1cc(-c2[nH]ncc2CN2CCCC2c2nonc2C)cc(OC)c1OC (configuration not stated)	-1	0	0	0	-7	-3	·
Cc1ccc(C(=O)c2nccn2C)cc1C	3	-1	1	-4	-3	7	·
Cc1cc(C)c2c(N)c(-c3nc4ccccc4[nH]3)sc2n1	4	0	-216	2	i	-14	·
Cc1cccc2sc(NC(=O)CSc3nc4ccccc4o3)nc12	6	70*	2	4	4	-21	15	MPTP abs DR=>100;MPTP cs DR=6.1*
Cc1cc(C)n(-c2ccc(C(=O)N3CCN(S(=O)(=O)c4ccc(C(C)C)cc4)CC3)cc2)n1	-2	-1	-3	6	7	10	·
O=C(Nc1cccc(F)c1)C1CCCCC1	-1	-1	1	3	-4	20	·
CC(=O)c1cc(F)ccc1OCC(=O)N1CCN(c2ccc(F)cc2)CC1	1	2	2	3	2	8	·
COC(=O)[C@@H]1C[C@@]2(O)[C@@H](O)[C@@H](O)[C@@H](O)C[C@H]2N1Cc1ccc(C(F)(F)F)cc1	2	0	-3	2	-4	-5	·
CN1CCN(S(=O)(=O)c2cc([N+](=O)[O-])ccc2N/N=C/c2ccc(Cl)cc2)CC1	2	0	0	-1	7	3	·
Cc1ccc(OCCNC(=O)CCNS(=O)(=O)c2ccc(C)cc2)cc1	-3	0	-4	0	-4	7	·
CCOc1ccc(NC(=S)Nc2ccc(C)c([N+](=O)[O-])c2)cc1	10	86*	3	3	14	-17	90*
Cc1cc(NC(=S)Nc2cccnc2)ccc1Br	1	88*	-4	4	-3	-13	72*
SMILES	NR3A LBD binder	MPTP block	ADAM17 inh	MT1-MMP act inh	ADAM10 inh	SKN-1 inh	MPTP counter	others
COc1cc(/C=C2/C(=N)N3C(SC)=NSC3=NC2=O)ccc1OC(=O)c1ccco1	3	1	-4	0	-9	0	·
Cc1ccc(C)c(-n2c(CNC(=O)c3ccco3)nnc2SCC(=O)Nc2nnc(C)s2)c1	-1	-1	-4	3	-2	8	·
CCC1(C)Cc2c(sc(NC(=S)NC(=O)c3ccccc3)c2C#N)CO1 (configuration not stated)	22*	83*	1	-3	1	11	5	MPTP abs DR=i;MPTP cs DR=4.5*
COc1ccc(NC(=O)c2cccc(N3C(=O)c4cccc([N+](=O)[O-])c4C3=O)c2)cc1	-5	0	0	-2	-3	-11	·
CCC1NC(=O)c2cccnc2-n2c1nc1cc(C)cc(C)c1c2=O (configuration not stated)	·	0	0	-1	-6	-10	·
O=C(COC(=O)c1ccc2c(c1)C(=O)N(Cc1ccncc1)C2=O)Nc1ccccc1[N+](=O)[O-]	-6	-1	-1	-1	-6	-7	·
CC(C)(C)c1ccc(C(=O)NCCCN2CCN(CCCNC(=O)c3ccc(C(C)(C)C)cc3)CC2)cc1	-1	87*	0	-33	0	3	86*
Nc1cc(S(=O)(=O)c2ccc(N3CCCCC3)c(N)c2)ccc1N1CCCCC1	·	94*	-4	1	-32	-12	105*
CCN(CC)CCNC(=O)c1cc2c(-c3ccc(Cl)cc3)nn(C)c2s1	-4	86*	-184	-1	i	1	-26
CN(C)/C=C(\C#N)C(=O)Nc1ccc(F)c(Cl)c1	0	5	-2	2	7	8	·
CCc1cc2c(=O)c(-c3cnn(-c4ccccc4)c3)c(C)oc2cc1OCC(=O)Nc1ccc(F)c(F)c1	4	80*	-4	2	-17	-1	-3	MPTP abs DR=>100;MPTP cs DR=>80
COc1ccc(-c2n(CC(=O)OC3CC(C)CCC3C(C)C)c3ccccc3[n+]2C)cc1 (configuration not stated)	6	50*	-1	-44	9	-2	94*

Compound activity from PubChem BioAssay.
